Data as given in paper PMC4126877 (Molecular cancer therapeutics, 2014).
Several values for one entry are separate records, joined by “and”; a condition that tells them apart may be missing. Identical values can stand only once. Like-named read-outs stand apart in the source and are kept apart here.

Legend:
DT40 hTDP1 cells = assay type: cell-based; settings: 72 h
[1] = molecular target: endogenous human TDP1 from whole cell extracts (DT40 hTDP1) (Homo sapiens, UniProt Q9NUW8); experiment: Whole cell extract; assay type: biochemical
recombinant human TDP2 = molecular target: T1, recombinant human TDP2 (Homo sapiens, UniProt O95551); experiment: Recombinant TDP2 counter-screening assay; assay type: biochemical; settings: for activity against TDP2 (in words): tested up to 111 µM
T1 sequence (O95551 1-362): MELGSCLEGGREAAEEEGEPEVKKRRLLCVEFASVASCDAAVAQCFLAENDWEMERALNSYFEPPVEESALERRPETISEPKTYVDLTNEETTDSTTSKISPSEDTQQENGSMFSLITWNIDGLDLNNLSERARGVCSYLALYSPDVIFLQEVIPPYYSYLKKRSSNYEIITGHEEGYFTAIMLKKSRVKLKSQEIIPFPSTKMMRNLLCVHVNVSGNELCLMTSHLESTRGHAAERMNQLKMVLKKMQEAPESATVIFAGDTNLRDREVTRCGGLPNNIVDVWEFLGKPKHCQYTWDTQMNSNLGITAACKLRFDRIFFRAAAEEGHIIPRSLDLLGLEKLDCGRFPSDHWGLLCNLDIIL
How it was run: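 Counter-screen: 1 nM α32P-cordycepin-3′-labeled 18-mer single-stranded oligonucleotide incubated with 25 pM recombinant human TDP2, ± inhibitor, 15 min, room temperature. Reactions terminated and processed as the TDP1 gel assays: gel run, PhosphorImager exposure, densitometry.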

recombinant TDP1 = recombinant TDP1 (Homo sapiens, UniProt Q9NUW8); experiment: Recombinant TDP1 gel-based assay; assay type: biochemical
How it was run: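 Gel-based cleavage assay: 1 nM 5′-[32P]-labeled single-stranded oligonucleotide with a 3′-phosphotyrosine (N14Y) incubated with 10 pM recombinant TDP1, ± inhibitor, 15 min, room temperature. Parallel reactions in HTS buffer: 1X PBS pH 7.4, 80 mM KCl, 0.01% Tween-20. Gels dried, PhosphorImager-scanned, quantified by densitometry.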

Chk2 = settings: cited from earlier work
[2] = read-out: IC50 TDP1 REC, recombinant TDP1, WCE buffer

Chain of recombinant TDP1 (Q9NUW8 whole entry): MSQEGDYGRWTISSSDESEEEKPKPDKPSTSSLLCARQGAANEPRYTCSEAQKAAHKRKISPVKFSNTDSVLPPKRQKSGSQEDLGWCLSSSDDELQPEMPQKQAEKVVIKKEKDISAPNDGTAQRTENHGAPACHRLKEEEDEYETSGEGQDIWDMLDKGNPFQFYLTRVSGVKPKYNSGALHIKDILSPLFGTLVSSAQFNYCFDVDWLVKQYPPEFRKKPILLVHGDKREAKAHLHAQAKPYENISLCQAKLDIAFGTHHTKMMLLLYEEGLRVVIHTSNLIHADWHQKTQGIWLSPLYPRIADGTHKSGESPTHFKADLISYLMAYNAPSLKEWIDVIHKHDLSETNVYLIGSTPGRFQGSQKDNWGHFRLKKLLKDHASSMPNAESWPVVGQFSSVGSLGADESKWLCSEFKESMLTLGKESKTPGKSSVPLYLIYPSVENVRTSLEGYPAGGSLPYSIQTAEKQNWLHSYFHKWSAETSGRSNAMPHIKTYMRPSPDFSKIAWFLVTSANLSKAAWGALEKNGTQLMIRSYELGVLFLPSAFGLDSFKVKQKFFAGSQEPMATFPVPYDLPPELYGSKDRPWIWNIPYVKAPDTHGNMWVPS
Chain of endogenous human TDP1 from whole cell extracts (DT40 hTDP1) (Q9NUW8 whole entry): as above

| SMILES | cytotoxicity (DT40 hTDP1 cells) | synergistic effect in combination with CPT (DT40 hTDP1 cells) | activity against TDP2 (in words) (recombinant human TDP2) | inhibition of REC-TDP1 (in words) (recombinant TDP1) | IC50 (recombinant TDP1; [2]) [µM] | other results |
| --- | --- | --- | --- | --- | --- | --- |
| O=C(O)c1ccc(-c2ccc(C=C3NC(=O)N(Cc4ccccc4F)C3=O)o2)cc1 [JLT048, 4-(5-[{[1-(2-fluorobenzyl)-2,5-dioxo-4-imidazolidinylidene]methyl]}-2furyl)benzoic acid] | did not exhibit any cytotoxicity | no synergistic effect | also inhibited TDP2, albeit with higher IC50 values | inhibited REC-TDP1 at low micromolar concentrations |  | IC50 ([1]; IC50 TDP1 WCE, WCE buffer): 115 µM and 148 µM; IC50 (recombinant human TDP2): 32 ± 10 µM; IC50 (recombinant TDP1): 7.7 ± 1.8 µM |
| CN[C@@H]1C[C@H]2O[C@@](C)([C@@H]1OC)n1c3ccccc3c3c4c(c5c6ccccc6n2c5c31)C(=O)N[C@H]4O [7-hydroxystaurosporine (UCN-01), 7-hydroxystaurosporine] |  |  |  |  |  | inhibition of Chk2 purified from cell extract by immunoprecipitation (Chk2): found to inhibit; inhibition of recombinant Chk2 enzyme (Chk2): ineffective |
| Cc1ccc(Nc2nn3c(=O)c4ccccc4nc3s2)cc1C [NCGC00183674] | did not exhibit any cytotoxicity | no synergistic effect | only marginal activity against TDP2 at 111 µM | inhibited REC-TDP1 at low micromolar concentrations | 12.1 ± 1.7 | IC50 ([1]; read-out: IC50 TDP1 WCE, WCE buffer): 51 µM and 59 µM; selectivity for TDP1 versus TDP2 (recombinant human TDP2): higher selectivity for TDP1; IC50 (recombinant human TDP2; read-out: IC50 TDP2 REC, recombinant TDP2): > 111 µM |
| O=c1c2ccccc2nc2sc(Nc3ccc4c(c3)CCC4)nn12 [NCGC00183964] |  |  |  |  | 81 | reduction in potency, WCE buffer vs HTS buffer (recombinant TDP1; REC-TDP1): 25 fold |
